STAT1 activator = activators of IFN-gamma induced STAT1 signaling | NIH 3T3 STAT1-luciferase reporter, luminescence; 100% = IFN-gamma alone, no compound | activation (% of control), % at 5.5 µM | 200,000 compounds, 2.6% hits | AID 932;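 active = activation above the screen-wide mean activation plus 3 SD, cut at about 130% in these data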;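 also: raw ratio to IFN-gamma control signal so 100% means no change and 0% no light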
STAT3 inh = STAT3 signaling inhibition; U3A cells, IL-6 STAT3-luciferase reporter, luminescence; host cell line lacks STAT1; inhibition, % at 5.5 µM; 190,000 compounds, 0.89% hits;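 active = inhibition above the mean inhibition across all screened compounds plus 3 SD, cut at about 44% in these data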;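 also: 0% = DMSO only wells and 100% = 100 µM nifuroxazide control wells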
NF-kB neuron act = NF-kB expression increase, human neuronal cells; AID 1239; NF-kB reporter expression; hits give high values; fold change at 12.5 µM; 190,000 compounds, 1.6% hits; in the data active = fold change above about 3.3
APP 5'UTR act = activates APP 5'UTR luciferase reporter. SH-SY5Y APP 5'UTR luciferase reporter, luminescence; zero percent = DMSO vehicle wells. activation, % at 2 µM. 190,000 compounds, 1% hits. AID 1276;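 active = activation above a set limit, based on mean plus 3 SD of controls, cut at about 140% in these data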
STAT3 act = increases IL-6 driven STAT3 reporter signal; U3A cells, IL-6 STAT3-luciferase reporter, luminescence; 100% = signal with IL-6 EC80 alone; activation (% of control), % at 5.6 µM; 190,000 compounds, 0.91% hits; AID 871;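 active = activation above the screen-wide mean of compound activation plus 3 SD, cut at about 130% in these data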;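 also: 0% = background luminescence of wells with medium and substrate only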
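Material: STAT3-luciferase reporter U3A cells. Controls: IL-6-treated wells, 100% activation. Read-out: % activation versus median of IL-6-stimulated wells. Probe or stimulus: IL-6 stimulus at 33 ng/mL final. Timing: compound 1 h, then IL-6 6 h at 37 °C. Signal: reporter luminescence signal.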
STAT1 blocker = STAT1 signaling inhibition; NIH 3T3 STAT1-luciferase reporter, IFN-gamma, luminescence; inhibition, % at 5.5 µM; 200,000 compounds, 0.35% hits;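 active = inhibition above a set limit, the mean inhibition across all tested compounds plus 3 SD, cut at about 34% in these data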;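 also: 0% = IFN-gamma with DMSO and 100% = IFN-gamma with 300 µM nifuroxazide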
STAT1 activ conf = confirmation of STAT1 signaling activators; shares compounds with STAT1 activator; NIH 3T3 STAT1-luciferase reporter, IFN-gamma potentiation, luminescence; 100% = IFN-gamma EC80 alone, no compound; activation (% of control), % at 5.7 µM; 1,200 compounds, 97% hits;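 active = activation above a set limit carried over from the earlier primary STAT1 screen, cut at about 140% in these data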;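 also: simple ratio to median IFN-gamma plus DMSO wells so 0% means no light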
NFkB act STAT1ct = NF-kappaB activation in STAT1 activator counter-screen; HEK293T NF-kB luciferase reporter, TNF-alpha stimulated, luminescence; 100% = TNF-alpha with vehicle only; activation (% of control), % at 5.7 µM; shares compounds with STAT1 activator; AID 1306; 1,200 compounds, 43% hits;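 active = activation above the mean of solvent-only control wells plus 3 SD, set per campaign, cut at about 130% in these data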;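 also: TNF-alpha given at a submaximal dose yielding about 80% of full reporter signal; values are well signal over median control so 100% means no change and 0% no light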
STAT3 act STAT1c = counter-screen for STAT1 activators: human STAT3 activation; 1,200 compounds, 46% hits; U3A cells STAT3-luciferase reporter, IL-6, luminescence; cells lack STAT1; 100 = IL-6 alone, no compound effect; activation (% of control), % at 5.7 µM; shares compounds with STAT1 activator;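 active = activation above the solvent-only control well mean plus 3 SD, set per plate batch, cut at about 110% in these data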;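 also: 0% = no luminescence and 100% = median IL-6 plus DMSO wells; higher means more STAT3 reporter activation so hits are non-selective activators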
Active calls of the source: *; x = no result given. This is a sample that favours compounds with a hit; in the whole collection about 5.1% have one here.

SMILES	STAT1 activator	STAT3 inh	NF-kB neuron act	APP 5'UTR act	STAT3 act	STAT1 blocker	STAT1 activ conf	NFkB act STAT1ct	STAT3 act STAT1c
COc1ccc2cc3c(N)c(C(=O)N4CCCC4)sc3nc2c1	156.8*	17.7	1.32	120.5	90.3	-62.2	116.8	106.5	99.4
O=c1c2ccccc2cnn1-c1ccc(Cl)cc1	166.2*	-3.1	5.07*	116.9	106.4	-72.5	192.2*	131.2	127.7*
Cn1ccs/c1=N\C(=O)Nc1cccc(Cl)c1	156.2*	10.7	3.74*	114.7	95.3	-65.3	184.0*	134.4*	105.5
C=CCNc1nc(-c2cc3ccccc3o2)cs1	185.3*	19.7	7.54*	210.1*	79.8	-93.7	225.5*	86.4	84.6
O=C(Cn1cccc1C(=O)c1ccccc1)NCc1cccc(Cl)c1	104.3	6.4	1.63	28.4	96.5	-6.2	x	x	x
COc1ccc(NC(=O)Nc2ccc(F)c(Cl)c2)cc1	111.8	10.8	2.64	106.3	95.5	-12.7	x	x	x
CC(C)[C@@H]1NC(=O)c2cc([N+](=O)[O-])cc(F)c2NCCC[C@@H](C(N)=O)NC(=O)[C@H](CO)NC1=O	94.9	-0.3	1.37	-3.0	97.8	5.6	x	x	x
COc1ccc(NC(=O)/C(Cl)=C(/Cl)S(=O)Cc2ccccc2Cl)cn1 (centres undefined)	346.0*	18.4	0.31	-94.2	87.5	-267.9	291.7*	64.6	133.2*
O=C(CCNS(=O)(=O)c1cccs1)NCc1ccccc1	98.8	-0.1	1.22	-15.2	106.3	1.3	x	x	x
Cc1ccc(-c2cc(N)n[nH]2)cc1	106.9	-36.3	1.45	-8.2	130.8	-7.5	x	x	x
Cc1ccc(-c2nc3cc(N)ccc3o2)c(C)c1	154.1*	40.1	4.92*	41.7	67.9	-59.5	232.8*	111.9	95.9
O=C(OCCN1C(=O)c2cccc3c(N4CCOCC4)ccc(c23)C1=O)c1ccc(Cl)cc1Cl	108.0	-8.2	1.75	-94.1	105.6	-8.8	x	x	x
COc1ccc(CC(=O)c2ccc(OC)c(OC)c2C)cc1OC	94.5	16.8	1.12	15.4	88.0	6.1	x	x	x
CCc1ccc(Nc2ncc3c(n2)CC(C)CC3=O)cc1 (centres undefined)	151.3*	17.1	3.53*	173.1*	91.0	-57.7	198.2*	128.2	106.8
O=C(/C=C/Nc1ccc(F)c(F)c1)c1cccs1	169.1*	-0.1	9.77*	143.8*	99.6	-76.0	228.7*	121.6	131.9*
CCCCC(=O)Nc1cc2nn(-c3ccc(OC)cc3)nc2cc1C	110.8	4.3	1.27	14.9	101.8	-11.8	x	x	x
c1cncc(CNc2cccc(-c3nc4ccccc4[nH]3)c2)c1	124.7	-19.5	2.12	70.5	114.8	-27.7	x	x	x
COc1cc2ncnc(NCCc3ccccc3)c2cc1OC	84.2	13.2	0.62	-23.1	90.0	15.6	x	x	x
NC(=O)c1c(NC(=O)c2cc3ccccc3o2)sc2c1CCC2	180.9*	35.0	1.19	98.3	71.4	-88.3	195.7*	107.7	117.7*
CC#CC(=O)N1CCC(CO)(CCc2ccccc2)CC1	107.7	1.4	1.65	6.5	100.9	-10.4	x	x	x
CCCN1CCN(C(=O)c2nn(-c3ccc(OC)cc3)c(=O)c3c2c2ccccc2n3C)CC1	105.3	6.0	1.22	38.3	105.6	-6.6	x	x	x
Cc1cc(C)nc(Nc2n[nH]c(-c3ccccc3Br)n2)n1	98.6	16.6	1.4	-0.7	87.2	-1.3	x	x	x
C=CCn1c(C)cc(C(=O)COC(=O)c2ccc(N)c([N+](=O)[O-])c2)c1C	163.7*	-10.3	4.44*	211.4*	106.1	-64.2	242.6*	132.1	111.8*
CC/C(=N/NC(=O)CNc1ccc(Cl)cc1C)c1ccccc1	98.8	4.6	2.08	5.6	98.1	-0.3	x	x	x
c1ccc(CSCc2cn3ccccc3n2)cc1	152.9*	4.6	5.12*	105.1	97.2	-58.9	168.3*	131.8	111.1*
SMILES	STAT1 activator	STAT3 inh	NF-kB neuron act	APP 5'UTR act	STAT3 act	STAT1 blocker	STAT1 activ conf	NFkB act STAT1ct	STAT3 act STAT1c
CCOC(=O)CSc1nc2cc(C)ccc2cc1C#N	152.9*	-6.9	7.08*	134.6	107.9	-58.4	212.7*	138.8*	109.5
COC(=O)c1cc(NC(=O)C2(S(=O)(=O)c3ccc(C)cc3)CC2)cc(C(=O)OC)c1	91.4	-4.5	1.03	-4.7	101.6	11.3	x	x	x
CCN(/C=N/c1sc2c(c1C#N)CCCCC2)CC	158.0*	-20.1	4.25*	116.6	121.3	-63.4	182.2*	135.1*	124.9*
Cc1cc(C(=O)Nc2ccc3c(c2)OCO3)cs1	156.8*	-9.1	4.49*	177.5*	110.8	-50.2	168.0*	122.0	118.8*
COc1cc(SC)ccc1C(=O)NCCc1ccccc1	161.2*	-10.5	3.52*	85.4	111.2	-68.5	168.6*	122.5	144.4*
O=C(O)C1(c2cccc(Cl)c2)CCC1	105.6	-5.6	1.01	-9.8	104.8	-6.1	x	x	x
CCc1nc(NCc2ccccn2)c2oc3ccccc3c2n1	x	x	0.52	x	x	x	x	x	x
O=C(COC(=O)Cc1c(Cl)cccc1Cl)NCC1CCCO1 (centres undefined)	109.3	7.2	1.1	5.8	98.3	-11.4	x	x	x
CCOc1cccc(-c2nc3cc(C)ccc3o2)c1	151.9*	-15.6	1.76	63.7	116.4	-56.8	159.5*	122.1	128.5*
CCOC(=O)CSc1nc2ccc(C)cc2cc1C#N	157.4*	1.8	4.28*	x	104.6	-62.1	220.8*	141.7*	106.0
O=C(Nc1ccc2c(c1)CCC2)c1c(F)cccc1Cl	174.9*	0.9	4.25*	100.1	102.4	-84.2	195.9*	140.0*	112.1*
CCCc1nnc(NC(=O)Cn2c(=O)oc3cc(Br)ccc32)s1	112.9	3.6	1.13	12.1	98.3	-13.9	x	x	x
CCOC(=O)c1c(NC(=O)CC2Nc3cc(C)c(C)cc3NC2=O)sc(C)c1C (centres undefined)	99.0	2.8	0.84	6.7	106.2	-5.4	x	x	x
CC(=O)Oc1ccc(Cl)cc1/C=C/c1cc(OC(C)=O)c2ccccc2n1	100.2	-26.6	1.11	-1.1	118.9	2.1	x	x	x

Source: PubChem BioAssay (several laboratories)
